Test results taken from ChEMBL document CHEMBL1153374, “Synthesis, anti-inflammatory, and antioxidant activities of 18beta-glycyrrhetinic acid derivatives as chemical mediators and xanthine oxidase inhibitors” (Bioorg Med Chem, 2009).
The source made the active and inactive calls. No cut-off for these calls is given here.

Legend:
[1] = tested on: Neutrophil; assay: Inhibition of fMLP/cytochalasin B-stimulated super oxide anion generation in Sprague-Dawley rat neutrophils; format: functional, cell-based
Outline: (§1)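 Peripheral blood neutrophils were isolated from Sprague-Dawley rats. Stimulus was fMLP (0.3 µM) with cytochalasin B (5 µg/mL) for 30 min, or PMA (3 nM). Superoxide was measured as SOD-inhibitable cytochrome c reduction. DPI was the reference inhibitor. IC50 was taken from concentration–response curves; means ± SD, n = 3–6.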

[2] = tested on: RAW264.7; assay: Inhibition of LPS-induced nitric oxide generation in mouse RAW264.7 cells pretreated 1 hr before LPS challenge by Griess method; format: functional, cell-based
Outline: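 Plated RAW 264.7 cells were preincubated with compound for 1 h at 37 °C, then stimulated with LPS at 1 µg/mL for 24 h. Nitrite accumulated in the medium was measured by the Griess reaction. Results are % inhibition at a single concentration or IC50 from concentration curves. Data are means ± SD, n = 3–6. Final DMSO <0.5%.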

[3] = tested on: Nucleic Acid; assay: Inhibition of superoxide anion induced DNA damage of Escherichia coli pBR322 at 300 uM by gel electrophoresis; format: functional
Outline: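 Supercoiled pBR322 plasmid DNA (1 µg/µL) was exposed to xanthine (2 mM)/xanthine oxidase (0.7 U/mL) in 10 mM phosphate buffer, pH 7.4, with compound for 20 min at 37 °C. SOD and quercetin served as comparators. Mixtures were electrophoresed on 1.0% agarose with ethidium bromide (0.05 µg/mL) in TAE, 100 V, 30 min.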

[4] = tested on: Radical scavenging activity; assay: Antioxidant activity assessed as DPPH radical scavenging activity; format: functional
[5] = target: Xanthine dehydrogenase/oxidase (Homo sapiens, UniProt P47989); assay: Inhibition of xanthine oxidase
Chain of Xanthine dehydrogenase/oxidase (P47989 whole entry): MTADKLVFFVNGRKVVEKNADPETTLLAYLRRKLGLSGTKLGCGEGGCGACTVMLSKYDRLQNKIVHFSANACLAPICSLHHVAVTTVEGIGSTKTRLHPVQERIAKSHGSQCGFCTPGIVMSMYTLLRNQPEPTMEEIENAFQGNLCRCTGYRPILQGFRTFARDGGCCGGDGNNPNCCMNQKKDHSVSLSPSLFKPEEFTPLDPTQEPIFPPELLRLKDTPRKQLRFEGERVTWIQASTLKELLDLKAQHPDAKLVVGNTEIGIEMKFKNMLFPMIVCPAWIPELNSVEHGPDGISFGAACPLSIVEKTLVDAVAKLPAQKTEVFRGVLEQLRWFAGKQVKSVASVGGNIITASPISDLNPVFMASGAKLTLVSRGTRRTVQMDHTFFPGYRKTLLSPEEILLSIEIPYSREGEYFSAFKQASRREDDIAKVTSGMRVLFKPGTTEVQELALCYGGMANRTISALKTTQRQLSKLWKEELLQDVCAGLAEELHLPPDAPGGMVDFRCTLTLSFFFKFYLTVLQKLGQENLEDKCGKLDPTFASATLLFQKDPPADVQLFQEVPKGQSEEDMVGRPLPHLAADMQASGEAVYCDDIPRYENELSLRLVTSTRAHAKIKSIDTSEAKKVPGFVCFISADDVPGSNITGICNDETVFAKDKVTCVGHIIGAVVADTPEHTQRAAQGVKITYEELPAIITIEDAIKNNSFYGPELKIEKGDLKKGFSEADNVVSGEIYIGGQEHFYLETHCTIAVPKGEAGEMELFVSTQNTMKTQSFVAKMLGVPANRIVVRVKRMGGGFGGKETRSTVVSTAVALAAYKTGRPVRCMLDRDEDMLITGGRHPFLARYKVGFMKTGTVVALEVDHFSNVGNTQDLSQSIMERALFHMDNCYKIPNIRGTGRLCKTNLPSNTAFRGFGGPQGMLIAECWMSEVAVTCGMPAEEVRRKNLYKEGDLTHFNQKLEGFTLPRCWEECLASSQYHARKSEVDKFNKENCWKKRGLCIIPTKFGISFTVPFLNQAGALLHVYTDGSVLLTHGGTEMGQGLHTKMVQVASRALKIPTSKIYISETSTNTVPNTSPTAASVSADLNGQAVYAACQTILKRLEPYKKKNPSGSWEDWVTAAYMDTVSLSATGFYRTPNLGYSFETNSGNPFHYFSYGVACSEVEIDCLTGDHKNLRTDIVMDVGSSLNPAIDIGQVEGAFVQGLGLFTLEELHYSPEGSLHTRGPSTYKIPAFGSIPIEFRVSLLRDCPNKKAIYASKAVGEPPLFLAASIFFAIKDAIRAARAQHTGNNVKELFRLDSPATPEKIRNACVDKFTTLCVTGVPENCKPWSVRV
Outline: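 Xanthine oxidase activity measured at 25 °C with xanthine as substrate, in 70 mM phosphate buffer (pH 7.5), following a modified published protocol. Compounds were taken from 30 mM DMSO stocks diluted in DMSO, with final DMSO below 0.5% (v/v).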

[6] = tested on: Neutrophil; assay: Inhibition of PMA-stimulated super oxide anion generation in Sprague-Dawley rat neutrophils; format: functional, cell-based; outline: as §1
[7] = tested on: RAW264.7; assay: Inhibition of LPS-induced TNFalpha release in mouse RAW264.7 cells pretreated 1 hr before LPS challenge by enzyme immunoassay; format: functional, cell-based
Outline: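 RAW 264.7 murine macrophages were incubated with compound (diluted from DMSO stock; final DMSO <0.5% v/v), then stimulated with LPS. Secreted TNF-α in culture supernatant was quantified by EIA kit. Data are means ± SD, n = 3–6. IC50 was taken from concentration–response curves.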

[8] = tested on: RAW264.7; assay: Inhibition of LPS-induced iNOS protein expression in mouse RAW264.7 cells at 3 uM pretreated 1 hr before LPS challenge by Western blot; format: functional, cell-based
Outline: (§2)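 RAW 264.7 cells were pretreated 1 h with compound at 3 or 10 µM, then given LPS at 50 ng/mL for 24 h. Cells were washed with PBS, lysed in Laemmli SDS buffer and run on 10% SDS–PAGE, then transferred to PVDF and blocked in 5% milk/TBST. Blots were probed with monoclonal anti-iNOS (1:1000, 1 h) and HRP anti-mouse IgG (1:10,000), with ECL detection.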

[9] = tested on: RAW264.7; assay: Inhibition of LPS-induced iNOS protein expression in mouse RAW264.7 cells at 10 uM pretreated 1 hr before LPS challenge by Western blot; format: functional, cell-based; outline: as §2

IC50 [2]	IC50 [7]	Compound	inhibition [3]	inhibition [4]	inhibition [7]	other results
> 30 µM	13.7 µM	C=C(C)[C@@H]1CC[C@]2(C)[C@H](C(=O)C=C3[C@@H]4C[C@@](C)(C(=O)OCc5ccccc5)CC[C@]4(C)CC[C@]32C)[C@@]1(C)CCC(=O)OC	Active	inactive	Dose-dependent effect	IC50 [6]: 17 µM; inhibition [6]: Dose-dependent effect
	27.7 µM	C=C(C)[C@@H]1CC[C@]2(C)[C@H](C(=O)C=C3[C@@H]4C[C@@](C)(C(=O)Nc5ccccc5)CC[C@]4(C)CC[C@]32C)[C@@]1(C)CCC(=O)O			Dose-dependent effect	
> 30 µM		C=C(C)[C@@H]1CC[C@]2(C)[C@H](C(=O)C=C3[C@@H]4C[C@@](C)(C(=O)OC(C)C)CC[C@]4(C)CC[C@]32C)[C@@]1(C)CCC(=O)OC				
13.1 µM		C=C(C)[C@@H]1CC[C@]2(C)[C@H](C(=O)C=C3[C@@H]4C[C@@](C)(C(=O)NC(C)C)CC[C@]4(C)CC[C@]32C)[C@@]1(C)CCC(=O)OC	Active	inactive		IC50 [6]: 15.6 µM; inhibition [6]: Dose-dependent effect; inhibition [8]: Active; inhibition [9]: Active
	15.5 µM	C=C(C)[C@@H]1CC[C@]2(C)[C@H](C(=O)C=C3[C@@H]4C[C@@](C)(C(=O)Nc5ccccc5)CC[C@]4(C)CC[C@]32C)[C@@]1(C)CCC(=O)OC			Dose-dependent effect	
	26.1 µM	C=C(C)[C@@H]1CC[C@]2(C)[C@H](C(=O)C=C3[C@@H]4C[C@@](C)(C(=O)OC)CC[C@]4(C)CC[C@]32C)[C@@]1(C)CCC(=O)O			Dose-dependent effect	
> 30 µM		C=C(C)[C@@H]1CC[C@]2(C)[C@H](C(=O)C=C3[C@@H]4C[C@@](C)(C(=O)OC)CC[C@]4(C)CC[C@]32C)[C@@]1(C)CCC(=O)OC				
	2.3 µM	C=C(C)[C@@H]1CC[C@]2(C)[C@H](C(=O)C=C3[C@@H]4C[C@@](C)(C(=O)OCc5ccccc5)CC[C@]4(C)CC[C@]32C)[C@@]1(C)CCC(=O)O			Dose-dependent effect	

The next lines start with the molecule.

Compound	IC50 [2]	IC50 [7]	inhibition [3]	inhibition [4]	inhibition [7]	other results
CC1(C)C(=O)CC[C@]2(C)[C@H]3C(=O)C=C4[C@@H]5C[C@@](C)(C(=O)O)CC[C@]5(C)CC[C@@]4(C)[C@]3(C)CC[C@@H]12	> 30 µM		Active	inactive		IC50 [1]: 10.3 µM; inhibition [1]: Dose-dependent effect; inhibition (INH) [5]: Not Active
C=C(C)[C@@H]1CC[C@]2(C)[C@H](C(=O)C=C3[C@@H]4C[C@@](C)(C(=O)O)CC[C@]4(C)CC[C@]32C)[C@@]1(C)CCC(=O)O			Active	inactive		IC50 [1]: 7 µM; inhibition [1]: Dose-dependent effect
CC(=N)NCc1cccc(CN)c1 [1400W]	1.5 µM					
C=C(C)[C@@H]1CC[C@]2(C)[C@H](C(=O)C=C3[C@@H]4C[C@@](C)(C(=O)NC(C)C)CC[C@]4(C)CC[C@]32C)[C@@]1(C)CCC(=O)O			Active	inactive		IC50 [1]: 9.8 µM; inhibition [1]: Dose-dependent effect
Oc1ncnc2[nH]ncc12 [ALLOPURINOL]				inactive		inhibition (INH) [5]: Not Active
COC(=O)[C@@]1(C)CC[C@]2(C)CC[C@]3(C)C(=CC(=O)[C@@H]4[C@@]5(C)CCC(=O)OC(C)(C)[C@@H]5CC[C@]43C)[C@@H]2C1			Active	inactive		IC50 [6]: 12.9 µM; inhibition [6]: Dose-dependent effect
O=c1c(-c2ccc(O)cc2)coc2cc(O)cc(O)c12 [GENISTEIN]		26.5 µM			Dose-dependent effect	
CC1(C)[C@@H](O)CC[C@]2(C)[C@H]3C(=O)C=C4[C@@H]5C[C@@](C)(C(=O)O)CC[C@]5(C)CC[C@@]4(C)[C@]3(C)CC[C@@H]12 [ENOXOLONE]		1.3 µM			Dose-dependent effect	
c1ccc2c(c1)[I+]c1ccccc1-2 [DIPHENYLENEIODONIUM CHLORIDE]						IC50 [1]: 2.7 µM; inhibition [1]: Dose-dependent effect; IC50 [6]: 1.8 µM; inhibition [6]: Dose-dependent effect
